Here are results for 29 compounds from ChEMBL document CHEMBL1152488, “Synthesis and evaluation of pyrido[1,2-a]pyrimidines as inhibitors of nitric oxide synthases” (Eur J Med Chem, 2009).

Structures are written as SMILES.

The target of assay [1] is T1, Nitric oxide synthase, inducible (Mus musculus) (UniProt P29477).
T1 sequence (whole entry): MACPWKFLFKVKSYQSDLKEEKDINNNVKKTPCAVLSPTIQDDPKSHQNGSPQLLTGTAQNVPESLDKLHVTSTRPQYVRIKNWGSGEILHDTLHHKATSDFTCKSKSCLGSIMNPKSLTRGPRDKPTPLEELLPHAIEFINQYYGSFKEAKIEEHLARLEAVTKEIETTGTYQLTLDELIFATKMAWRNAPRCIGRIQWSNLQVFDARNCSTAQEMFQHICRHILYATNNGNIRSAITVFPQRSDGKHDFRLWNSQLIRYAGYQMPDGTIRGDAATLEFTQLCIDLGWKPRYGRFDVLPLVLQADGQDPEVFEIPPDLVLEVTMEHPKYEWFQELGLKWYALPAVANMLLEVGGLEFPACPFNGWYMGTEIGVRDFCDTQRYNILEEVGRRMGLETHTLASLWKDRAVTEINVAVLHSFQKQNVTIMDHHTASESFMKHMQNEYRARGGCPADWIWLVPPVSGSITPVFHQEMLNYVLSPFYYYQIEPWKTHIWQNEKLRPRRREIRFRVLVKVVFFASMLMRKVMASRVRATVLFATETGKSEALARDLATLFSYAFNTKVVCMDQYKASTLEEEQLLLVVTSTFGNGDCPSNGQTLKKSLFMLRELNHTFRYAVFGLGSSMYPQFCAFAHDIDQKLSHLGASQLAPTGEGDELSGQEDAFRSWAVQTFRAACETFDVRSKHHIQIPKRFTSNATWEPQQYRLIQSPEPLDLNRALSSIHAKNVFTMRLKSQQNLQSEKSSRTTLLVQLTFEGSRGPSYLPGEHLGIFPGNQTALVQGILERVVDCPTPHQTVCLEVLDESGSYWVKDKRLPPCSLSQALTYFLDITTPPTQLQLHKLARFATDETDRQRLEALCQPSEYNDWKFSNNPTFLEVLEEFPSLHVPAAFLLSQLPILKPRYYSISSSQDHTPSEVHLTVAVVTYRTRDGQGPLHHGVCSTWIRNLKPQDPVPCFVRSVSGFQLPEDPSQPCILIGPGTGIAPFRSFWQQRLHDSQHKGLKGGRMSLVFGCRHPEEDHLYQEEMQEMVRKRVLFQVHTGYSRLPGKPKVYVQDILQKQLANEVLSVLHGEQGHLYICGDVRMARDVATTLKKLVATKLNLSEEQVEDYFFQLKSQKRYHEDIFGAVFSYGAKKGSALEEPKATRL
The assay is described as follows: Inhibition of mouse iNOS expressed in insect Sf9 cells assessed as residual activity at 100 uM by Griess assay relative to control. A digest of the protocol: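 Murine iNOS produced in Sf9 insect cells. Buffer: 50 mM triethanolamine pH 7.5, 1 mM CHAPS, 10 mM 2-mercaptoethanol, 0.5 mM EDTA. Additions: 1 mM Mg2+, 5 µM FAD, 5 µM FMN, 0.5 mM NADPH, 10 µM H4B, 10 µg/ml CaM, 1 mM L-arginine. Compound at 100 µM final, 37 °C for 20 min. NADPH removed with LDH/pyruvate, then Griess read at 543 nm. Values are % of 1% DMSO control, 5 experiments.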
(In general: Nitrite, measured by Griess reagent, commonly stands in for NO production.)

Assay [2] concerns the target T2, Nitric oxide synthase 3 (Bos taurus) (UniProt P29473).
T2 sequence (whole entry): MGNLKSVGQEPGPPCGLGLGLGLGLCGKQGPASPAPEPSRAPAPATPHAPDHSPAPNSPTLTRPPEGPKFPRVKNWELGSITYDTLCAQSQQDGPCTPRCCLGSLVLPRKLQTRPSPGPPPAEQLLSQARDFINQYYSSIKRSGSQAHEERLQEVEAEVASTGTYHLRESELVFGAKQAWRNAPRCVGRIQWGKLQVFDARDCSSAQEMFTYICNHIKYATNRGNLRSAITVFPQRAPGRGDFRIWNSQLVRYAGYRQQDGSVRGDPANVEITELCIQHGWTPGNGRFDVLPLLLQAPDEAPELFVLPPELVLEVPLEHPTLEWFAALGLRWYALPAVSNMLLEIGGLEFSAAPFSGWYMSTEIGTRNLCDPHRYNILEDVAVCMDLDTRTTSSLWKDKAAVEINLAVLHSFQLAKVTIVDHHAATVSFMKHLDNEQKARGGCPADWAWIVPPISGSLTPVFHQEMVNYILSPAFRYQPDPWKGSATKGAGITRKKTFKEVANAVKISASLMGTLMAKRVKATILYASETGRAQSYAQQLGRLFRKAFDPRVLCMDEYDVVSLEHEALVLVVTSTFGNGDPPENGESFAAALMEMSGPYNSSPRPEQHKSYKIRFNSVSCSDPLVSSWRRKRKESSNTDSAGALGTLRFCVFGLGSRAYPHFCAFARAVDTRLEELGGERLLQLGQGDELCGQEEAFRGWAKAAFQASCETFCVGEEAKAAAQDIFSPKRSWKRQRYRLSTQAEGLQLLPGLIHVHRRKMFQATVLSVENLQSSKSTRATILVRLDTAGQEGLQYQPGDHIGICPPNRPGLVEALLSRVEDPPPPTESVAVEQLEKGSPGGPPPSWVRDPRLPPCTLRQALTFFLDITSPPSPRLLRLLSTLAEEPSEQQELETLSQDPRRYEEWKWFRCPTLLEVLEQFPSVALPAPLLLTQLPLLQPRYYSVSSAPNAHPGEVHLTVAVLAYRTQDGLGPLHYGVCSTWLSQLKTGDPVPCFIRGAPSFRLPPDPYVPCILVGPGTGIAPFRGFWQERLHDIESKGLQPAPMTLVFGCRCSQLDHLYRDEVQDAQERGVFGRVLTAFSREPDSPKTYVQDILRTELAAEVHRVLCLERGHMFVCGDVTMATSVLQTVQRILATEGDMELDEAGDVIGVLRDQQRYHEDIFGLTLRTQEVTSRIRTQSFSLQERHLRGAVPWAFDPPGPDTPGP
In words: Inhibition of bovine eNOS expressed in insect Sf9 cells assessed as residual activity at 100 uM by Griess assay relative to control. The gist of the method:
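Bovine eNOS from Sf9 cells. Reaction: triethanolamine buffer pH 7.5, 0.5 mM Ca2+, 10 µg/ml CaM, 10 µM H4B, FAD, FMN, 0.5 mM NADPH, 1 mM L-arginine, with 100 µM compound, 20 min at 37 °C. After NADPH removal by LDH/pyruvate, nitrite measured by Griess at 543 nm. Expressed as % residual activity versus 1% DMSO control, 5 experiments.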

Assay [3] concerns the target T2, Nitric oxide synthase 3 (Bos taurus). The assay is described as follows: Inhibition of bovine recombinant eNOS expressed in Escherichia coli assessed as conversion of [gamma-14C]L-arginine to [14C]L-citrulline at 100 uM by radioactive assay relative to control. Also on record: scale not given: the % may be the effect or the level left. A digest of the protocol:
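Purified enzymes: rat nNOS from S. cerevisiae, murine iNOS and bovine eNOS from E. coli. Reaction 5 min at 37 °C in 50 mM Hepes pH 7.4 with DTT, 1 mM NADPH, H4B, FAD, FMN, [14C]L-arginine (2.5 µM L-arginine) and 100 µM compound in 1% DMSO. nNOS/eNOS also got 1 mM CaCl2 and CaM, which iNOS lacked. [14C]citrulline isolated on Dowex and counted by scintillation; % of DMSO control, n=3.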

With `O=C(c1ccc(Br)cc1)C1CN=C2C=CC=CN2C1` (stereo not drawn), the Activity turned out to be 92% in assay [1] and 86% in assay [2].

Regarding `CC1=CC=CC2=NCC(C(=O)c3ccc(C)cc3)CN12.[O-][Cl+3]([O-])([O-])O` (stereo not drawn), the Activity was 84% in assay [3], 99% in assay [1] and 101% in assay [2].

On to `COc1ccc(-c2ccc(C(=O)C3CN=C4C=C(C)C=CN4C3)cc2)cc1.Cl` (stereo not drawn), for which, in assay [3], the Activity is 15%.

Regarding `O=C(c1ccc2ccccc2c1)C1CN=C2C=CC=CN2C1` (stereo not drawn), the values for the Activity in assay [1] and in assay [2] were 97% and 80%, respectively.

In the case of `CC1=CC2=NCC(C(=O)c3ccc4ccccc4c3)CN2C=C1` (stereo not drawn), the Activity was 28% in assay [1] and 50% in assay [2].

`CC1=CC2=NCC(C(=O)c3ccc(Br)cc3)CN2C=C1` (stereo not drawn): the Activity in assay [1] is 33%; in assay [2], 72%.

With `COc1ccc(C(=O)C2CN=C3C=CC=C(C)N3C2)cc1OC.[O-][Cl+3]([O-])([O-])O` (stereo not drawn), the results for the Activity in assay [3], in assay [1] and in assay [2] were 81%, 95% and 90%, respectively.

For the compound `CC1=CC2=NCC(C(=O)c3ccc(F)cc3)CN2C=C1` (stereo not drawn), the figures for the Activity in assay [1] and in assay [2] were 78% and 37%, respectively.

On to `CC1=CC2=NCC(C(=O)c3ccc4cc(C)ccc4c3)CN2C=C1.[O-][Cl+3]([O-])([O-])O` (stereo not drawn), for which the Activity is 48% in assay [3], 90% in assay [1] and 49% in assay [2].

`CC1=CC2=NCC(C(=O)c3ccccc3)CN2C=C1` (stereo not drawn): the Activity amounted to 16% in assay [1] and 40% in assay [2].

Turning to `CC1=CC2=NCC(C(=O)c3ccc(-c4ccc(Br)cc4)cc3)CN2C=C1.[O-][Cl+3]([O-])([O-])O` (stereo not drawn), in assay [3], the Activity worked out at 65%.

On to `COc1ccc(C(=O)C2CN=C3C=C(C)C=CN3C2)cc1F.[O-][Cl+3]([O-])([O-])O` (stereo not drawn), for which the Activity in assay [3] was 59%.

Regarding `CC1=CC2=NCC(C(=O)c3ccc(OCc4ccc(Br)cc4)cc3)CN2C=C1.Cl` (stereo not drawn), the Activity in assay [3] was 77%.

Take `CCSC(=N)N`: the Activity in assay [1] was found to be 2%; in assay [2], 27%.

With `CC1=CC2=NCC(C(=O)c3ccc(Cl)cc3)CN2C=C1` (stereo not drawn), the Activity in assay [1] was 28%; in assay [2] it was 20%.

`CC1=CC2=NCC(C(=O)c3ccc(OCc4ccc(C#N)cc4)cc3)CN2C=C1.[O-][Cl+3]([O-])([O-])O` (stereo not drawn): in assay [3], the Activity was found to be 44%.

Regarding `CC1=CC=CC2=NCC(C(=O)c3ccc4ccccc4c3)CN12` (stereo not drawn), the Activity in assay [1] and in assay [2] was 75% each time.

As for `CC1=CC2=NCC(C(=O)c3ccc4cc(C)ccc4c3)CN2C(C)=C1.[O-][Cl+3]([O-])([O-])O` (stereo not drawn), the Activity in assay [3] was found to be 17%.

Take `CC1=CC=CC2=NCC(C(=O)c3ccc(Br)cc3)CN12` (stereo not drawn): the Activity in assay [1] was 9%; in assay [2], 93%.

In the case of `CC1=CC2=NCC(C(=O)c3ccc(-c4ccc(C#N)cc4)cc3)CN2C=C1.Cl` (stereo not drawn), in assay [3], the Activity was 18%.

Turning to `COc1ccc2cc(C(=O)C3CN=C4C=C(C)C=CN4C3)ccc2c1` (stereo not drawn), the Activity in assay [1] was determined as 72%; in assay [2] it was 80%.

Regarding `O=C(c1ccc(Cl)c(Cl)c1)C1CN=C2C=CC=CN2C1.[O-][Cl+3]([O-])([O-])O` (stereo not drawn), the Activity in assay [3] was 83%; in assay [1], 95%; in assay [2] it was 83%.

As for `N=C(NCCC[C@H](N)C(=O)O)N[N+](=O)[O-]`, the Activity in assay [3] is 5%.

`CC1=CC=CC2=NCC(C(=O)c3ccc(F)cc3)CN12.[O-][Cl+3]([O-])([O-])O` (stereo not drawn): the Activity in assay [3] amounted to 71%; in assay [1] it was 83%; in assay [2], 41%.

`CC1=CC2=NCC(C(=O)c3ccc(OCc4ccc(Cl)cc4)cc3)CN2C=C1.[O-][Cl+3]([O-])([O-])O` (stereo not drawn): the Activity in assay [3] was 2%.

With `CCCNC(=N)NCCC[C@H](N)C(=O)O`, the Activity in assay [1] is 88%; in assay [2], 93%.

As for `CC1=CC2=NCC(C(=O)c3ccc(-c4ccccc4)cc3)CN2C=C1` (stereo not drawn), the Activity in assay [1] came to 40%; in assay [2], 17%.

Consider `CC1=CC2=NCC(C(=O)c3ccc(-c4ccc(Br)cc4)cc3)CN2C(C)=C1` (stereo not drawn), for which the Activity in assay [3] was determined as 32%.

With `CC(=N)NCc1cccc(CN)c1`, the Activity in assay [1] worked out at 3%; in assay [2], 107%.
